Assay results as given in ChEMBL document CHEMBL5058577, “EUbOPEN Chemogenomics Library 2 (Multiplex)” (2022).

Test system: HEK-293T
Assay: Multiplex assay against HEK293T
Assay type: toxicity, cell-based
Details: human
Method in brief: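 Hoechst33342, BioTracker Green Microtubule Cytoskeleton Dye, MitoTracker Red and Annexin V Alexa Fluor 680 were added to live cells at seeding, and imaging on a CQ1 microscope at 37°C and 5% CO2 followed compound addition. Gating by CellPathfinder machine learning separated cells into Hoechst high-intensity objects or normal cells, then normal cells into healthy, pyknosed or fragmented nuclei, then pyknosed cells into mitotic or apoptotic. Per cents of healthy-nucleus cells are reported for the tubulin, mitochondrial-mass and membrane-permeability phenotypes.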

[1] = 12 h, 1 µM, compound concentration 1 uM, replicate 1
[2] = 12 h, 1 µM, compound concentration 1 uM, replicate 2
[3] = 12 h, 10 µM, compound concentration 10 uM, replicate 1
[4] = 12 h, 10 µM, compound concentration 10 uM, replicate 2
[5] = 24 h, 1 µM, compound concentration 1 uM, replicate 1
[6] = 24 h, 1 µM, compound concentration 1 uM, replicate 2
[7] = 24 h, 10 µM, compound concentration 10 uM, replicate 1
[8] = 24 h, 10 µM, compound concentration 10 uM, replicate 2
[9] = 48 h, 1 µM, compound concentration 1 uM, replicate 1
[10] = 48 h, 1 µM, compound concentration 1 uM, replicate 2
[11] = 48 h, 10 µM, compound concentration 10 uM, replicate 1
[12] = 48 h, 10 µM, compound concentration 10 uM, replicate 2

SMILES: CN(C)C/C=C/C(=O)Nc1ccc(C(=O)N2CCCC(Nc3ncc(Cl)c(-c4c[nH]c5ccccc45)n3)C2)cc1 (stereo not given)
- Population Apoptotic (%) [1]: 46%
- Population Fragmented Nuclei (%) [1]: 8%
- Population Healthy Nuclei (%) [1]: 55%
- Population Hoechst High Intensity Objects (%) [1]: 30%
- Population Membrane Permeable-Phenotype (%) [1]: 0%
- Population Mitochondria Different-Phenotype (%) [1]: 87%
- Population Mitotic Cells (%) [1]: 53%
- Population Normal (%) [1]: 69%
- Population Pyknosed Nuclei (%) [1]: 35%
- Population Tubulin-Different-Phenotype (%) [1]: 69%
- Total Cell Count [1]: 227
- Population Apoptotic (%) [2]: 63%
- Population Fragmented Nuclei (%) [2]: 6%
- Population Healthy Nuclei (%) [2]: 64%
- Population Hoechst High Intensity Objects (%) [2]: 23%
- Population Mitochondria Different-Phenotype (%) [2]: 89%
- Population Mitotic Cells (%) [2]: 36%
- Population Normal (%) [2]: 76%
- Population Pyknosed Nuclei (%) [2]: 29%
- Population Tubulin-Different-Phenotype (%) [2]: 70%
- Total Cell Count [2]: 231
- Population Apoptotic (%) [3]: 62%
- Population Fragmented Nuclei (%) [3]: 12%
- Population Healthy Nuclei (%) [3]: 57%
- Population Hoechst High Intensity Objects (%) [3]: 35%
- Population Membrane Permeable-Phenotype (%) [3]: 0%
- Population Mitochondria Different-Phenotype (%) [3]: 95%
- Population Mitotic Cells (%) [3]: 37%
- Population Normal (%) [3]: 64%
- Population Pyknosed Nuclei (%) [3]: 30%
- Population Tubulin-Different-Phenotype (%) [3]: 79%
- Total Cell Count [3]: 269
- Population Apoptotic (%) [4]: 77%
- Population Fragmented Nuclei (%) [4]: 7%
- Population Healthy Nuclei (%) [4]: 64%
- Population Hoechst High Intensity Objects (%) [4]: 29%
- Population Mitotic Cells (%) [4]: 22%
- Population Normal (%) [4]: 70%
- Population Pyknosed Nuclei (%) [4]: 28%
- Population Tubulin-Different-Phenotype (%) [4]: 81%
- Total Cell Count [4]: 181
- Population Apoptotic (%) [5]: 72%
- Population Fragmented Nuclei (%) [5]: 15%
- Population Healthy Nuclei (%) [5]: 62%
- Population Hoechst High Intensity Objects (%) [5]: 27%
- Population Membrane Permeable-Phenotype (%) [5]: 0%
- Population Mitochondria Different-Phenotype (%) [5]: 85%
- Population Mitotic Cells (%) [5]: 27%
- Population Normal (%) [5]: 72%
- Population Pyknosed Nuclei (%) [5]: 22%
- Population Tubulin-Different-Phenotype (%) [5]: 74%
- Total Cell Count [5]: 222
- Population Apoptotic (%) [6]: 74%
- Population Fragmented Nuclei (%) [6]: 9%
- Population Healthy Nuclei (%) [6]: 67%
- Population Hoechst High Intensity Objects (%) [6]: 26%
- Population Mitochondria Different-Phenotype (%) [6]: 89%
- Population Mitotic Cells (%) [6]: 25%
- Population Normal (%) [6]: 73%
- Population Pyknosed Nuclei (%) [6]: 23%
- Population Tubulin-Different-Phenotype (%) [6]: 70%
- Total Cell Count [6]: 207
- Population Apoptotic (%) [7]: 74%
- Population Fragmented Nuclei (%) [7]: 19%
- Population Healthy Nuclei (%) [7]: 55%
- Population Hoechst High Intensity Objects (%) [7]: 49%
- Population Membrane Permeable-Phenotype (%) [7]: 0%
- Population Mitochondria Different-Phenotype (%) [7]: 96%
- Population Mitotic Cells (%) [7]: 25%
- Population Normal (%) [7]: 50%
- Population Pyknosed Nuclei (%) [7]: 24%
- Population Tubulin-Different-Phenotype (%) [7]: 52%
- Total Cell Count [7]: 314
- Population Apoptotic (%) [8]: 88%
- Population Fragmented Nuclei (%) [8]: 10%
- Population Healthy Nuclei (%) [8]: 68%
- Population Hoechst High Intensity Objects (%) [8]: 34%
- Population Mitochondria Different-Phenotype (%) [8]: 98%
- Population Mitotic Cells (%) [8]: 11%
- Population Normal (%) [8]: 65%
- Population Pyknosed Nuclei (%) [8]: 20%
- Population Tubulin-Different-Phenotype (%) [8]: 77%
- Total Cell Count [8]: 197
- Population Apoptotic (%) [9]: 67%
- Population Fragmented Nuclei (%) [9]: 16%
- Population Healthy Nuclei (%) [9]: 59%
- Population Hoechst High Intensity Objects (%) [9]: 30%
- Population Membrane Permeable-Phenotype (%) [9]: 0%
- Population Mitochondria Different-Phenotype (%) [9]: 79%
- Population Mitotic Cells (%) [9]: 32%
- Population Normal (%) [9]: 69%
- Population Pyknosed Nuclei (%) [9]: 23%
- Population Tubulin-Different-Phenotype (%) [9]: 71%
- Total Cell Count [9]: 239
- Population Apoptotic (%) [10]: 81%
- Population Fragmented Nuclei (%) [10]: 6%
- Population Healthy Nuclei (%) [10]: 65%
- Population Hoechst High Intensity Objects (%) [10]: 26%
- Population Mitochondria Different-Phenotype (%) [10]: 95%
- Population Mitotic Cells (%) [10]: 18%
- Population Normal (%) [10]: 73%
- Population Pyknosed Nuclei (%) [10]: 27%
- Population Tubulin-Different-Phenotype (%) [10]: 74%
- Total Cell Count [10]: 184
- Population Apoptotic (%) [11]: 55%
- Population Fragmented Nuclei (%) [11]: 62%
- Population Healthy Nuclei (%) [11]: 14%
- Population Hoechst High Intensity Objects (%) [11]: 67%
- Population Membrane Permeable-Phenotype (%) [11]: 0%
- Population Mitochondria Different-Phenotype (%) [11]: 100%
- Population Mitotic Cells (%) [11]: 44%
- Population Normal (%) [11]: 32%
- Population Pyknosed Nuclei (%) [11]: 23%
- Population Tubulin-Different-Phenotype (%) [11]: 23%
- Total Cell Count [11]: 361
- Population Apoptotic (%) [12]: 80%
- Population Fragmented Nuclei (%) [12]: 47%
- Population Healthy Nuclei (%) [12]: 30%
- Population Hoechst High Intensity Objects (%) [12]: 58%
- Population Mitochondria Different-Phenotype (%) [12]: 94%
- Population Mitotic Cells (%) [12]: 20%
- Population Normal (%) [12]: 41%
- Population Pyknosed Nuclei (%) [12]: 21%
- Population Tubulin-Different-Phenotype (%) [12]: 57%
- Total Cell Count [12]: 277
